Activity calls are given as the source filed them. The calls are words filed in the database; no cut-off is given here.
Key:
Sialin (Homo sapiens) [1] = molecular target: T1, Sialin (Homo sapiens) (UniProt Q9NRA2); experiment: Inhibition of human recombinant-Sialin expressed in HEK293 cells assessed as reduction in [3H]Neu5Ac uptake at 30 to 300 uM incubated for 15 mins by liquid scintillation counting method; type: cell-based
T1 sequence (whole entry): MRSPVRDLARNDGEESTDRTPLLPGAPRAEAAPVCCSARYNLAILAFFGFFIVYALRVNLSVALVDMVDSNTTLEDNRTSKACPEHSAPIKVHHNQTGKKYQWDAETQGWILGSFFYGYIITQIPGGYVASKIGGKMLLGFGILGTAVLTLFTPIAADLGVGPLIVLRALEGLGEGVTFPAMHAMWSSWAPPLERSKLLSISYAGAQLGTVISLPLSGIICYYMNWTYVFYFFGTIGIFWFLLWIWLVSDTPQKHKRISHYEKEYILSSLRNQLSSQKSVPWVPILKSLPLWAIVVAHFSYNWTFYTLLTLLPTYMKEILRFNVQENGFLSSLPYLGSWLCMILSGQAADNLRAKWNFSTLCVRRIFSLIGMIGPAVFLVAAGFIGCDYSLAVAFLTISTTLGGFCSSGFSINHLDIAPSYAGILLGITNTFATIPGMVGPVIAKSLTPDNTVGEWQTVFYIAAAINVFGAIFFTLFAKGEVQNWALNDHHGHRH
Summary of the method: (§1)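 HEK293 cells expressing EGFP-human sialin L22G/L23G (sorting mutant at the plasma membrane), assayed 2 days after lipofection. Uptake of [3H]Neu5Ac (12.5 nM) over 15 min at room temperature in MES-Na+ pH 5.0 with inhibitor added together with tracer. Cells washed twice ice-cold, radioactivity counted by liquid scintillation. Dose-response run in triplicate, two to three independent experiments.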

Sialin (Homo sapiens) [2] = molecular target: T1, Sialin (Homo sapiens); experiment: Inhibition of human recombinant-Sialin expressed in HEK293 cells assessed as reduction in [3H]Neu5Ac uptake at 30 uM incubated for 15 mins by liquid scintillation counting method; type: cell-based; summary of the method: as §1

Compound | inhibition (Sialin (Homo sapiens) [1]) | inhibition (Sialin (Homo sapiens) [2])
Cc1cc(C)cc(C(=O)N(C)[C@H](Cc2ccc(-c3ccccc3)cc2)C(=O)N[C@@H](Cc2c[nH]c3ccccc23)C(=O)O)c1 | Active | 
CC[C@H](C)[C@H](NC(=O)OCC1c2ccccc2-c2ccccc21)C(=O)O |  | Active
CN(Cc1cnc2nc(N)nc(N)c2n1)c1ccc(C(=O)N[C@@H](CCC(=O)O)C(=O)O)cc1 | Active | 
O=C(O)CN(CC(=O)O)c1ccccc1OCCOc1ccccc1N(CC(=O)O)CC(=O)O | Active | 
CC(C)(C)SC[C@H](NC(=O)OCC1c2ccccc2-c2ccccc21)C(=O)O |  | Active
CC(C)(C)OC(=O)C[C@H](NC(=O)OCC1c2ccccc2-c2ccccc21)C(=O)O |  | Active
CC(C)(C)Oc1ccc(C[C@H](NC(=O)OCC2c3ccccc3-c3ccccc32)C(=O)O)cc1 |  | Active
O=C(N[C@@H](CSCc1ccccc1)C(=O)O)OCC1c2ccccc2-c2ccccc21 |  | inactive
O=C(O)CN(CC(=O)O)Cc1cc2c(cc1O)Oc1cc(O)c(CN(CC(=O)O)CC(=O)O)cc1C21OC(=O)c2ccccc21 | Active | 
COC(=O)CC[C@H](NC(=O)OCC1c2ccccc2-c2ccccc21)C(=O)O | Dose-dependent effect | Active
O=C(N[C@@H](Cc1ccccc1)C(=O)O)OCC1c2ccccc2-c2ccccc21 |  | Active
O=C(N[C@@H](CS)C(=O)O)OCC1c2ccccc2-c2ccccc21 |  | Active
O=C(NCCCC[C@H](NC(=O)OCC1c2ccccc2-c2ccccc21)C(=O)O)OCC1c2ccccc2-c2ccccc21 |  | inactive
COc1ccc(CSC[C@H](NC(=O)OCC2c3ccccc3-c3ccccc32)C(=O)O)cc1 |  | Active
CC(C)(C)OC(=O)NCc1ccc(C[C@@H](NC(=O)OCC2c3ccccc3-c3ccccc32)C(=O)O)cc1 | Active | 
CC(C)CC(NC(=O)OCC1c2ccccc2-c2ccccc21)C(=O)O (configuration not stated) |  | Active
O=C(O)[C@@H]1OCCOCCO[C@@H](C(=O)O)[C@H](C(=O)O)OCCOCCO[C@H]1C(=O)O | Active | 
O=C(O)[C@@H]1CCCN1C(=O)OCC1c2ccccc2-c2ccccc21 |  | inactive

Continued, values first:

inhibition (Sialin (Homo sapiens) [1]) | inhibition (Sialin (Homo sapiens) [2]) | Compound
 | Active | O=C(NCCCC[C@H](NC(=O)OCc1cc(=O)oc2cc(O)ccc12)C(=O)O)OCc1ccccc1
Active |  | O=C(NCCCC[C@H](NC(=O)OCC1c2ccccc2-c2ccccc21)C(=O)O)OCc1ccccc1
 | inactive | O=C(OCc1cc(=O)oc2cc(O)ccc12)OCC1c2ccccc2-c2ccccc21
 | Active | CN(C)c1ccc2c(CC(=O)N[C@@H](CCCCNC(=O)OCc3ccccc3)C(=O)O)cc(=O)oc2c1
 | Active | CCN(CC)c1ccc2c(CC(=O)N[C@@H](CCCCNC(=O)OCc3ccccc3)C(=O)O)cc(=O)oc2c1
 | inactive | O=C(NCCCC[C@H](NC(=O)c1cc(=O)[nH]c2ccccc12)C(=O)O)OCc1ccccc1
 | Active | O=C(Cc1cc(=O)oc2c3c4c(cc12)CCCN4CCC3)N[C@@H](CCCCNC(=O)OCc1ccccc1)C(=O)O
Dose-dependent effect | Active | O=C(N[C@@H](CSCc1cc(=O)oc2cc(O)c(Cl)cc12)C(=O)O)OCC1c2ccccc2-c2ccccc21
Dose-dependent effect | Active | COc1ccc2c(CSC[C@H](NC(=O)OCC3c4ccccc4-c4ccccc43)C(=O)O)cc(=O)oc2c1
 | Active | O=C(Cc1cc(=O)oc2cc(O)ccc12)N[C@@H](CCCCNC(=O)OCc1ccccc1)C(=O)O
 | Active | CN(C)c1ccc2c(CC(=O)NCCCC[C@H](NC(=O)OCC3c4ccccc4-c4ccccc43)C(=O)O)cc(=O)oc2c1

From ChEMBL document CHEMBL4627406, “Amino Acids Bearing Aromatic or Heteroaromatic Substituents as a New Class of Ligands for the Lysosomal Sialic Acid Transporter Sialin” (J Med Chem, 2020)
